Article PMC5615838 (Toxicology Reports, 2016)

Columns and labels:
hERG = hERG (Homo sapiens, UniProt Q12809); assay: hERG electrophysiology; type: cell-based
CYP1A2 = target: T1, CYP1A2 (Homo sapiens, UniProt P05177); assay: CYP inhibition, LC–MS/MS assay in human liver microsomes; type: in vitro ADME; settings: pooled human liver microsomes, probe phenacetin
T1 sequence (P05177 1-516): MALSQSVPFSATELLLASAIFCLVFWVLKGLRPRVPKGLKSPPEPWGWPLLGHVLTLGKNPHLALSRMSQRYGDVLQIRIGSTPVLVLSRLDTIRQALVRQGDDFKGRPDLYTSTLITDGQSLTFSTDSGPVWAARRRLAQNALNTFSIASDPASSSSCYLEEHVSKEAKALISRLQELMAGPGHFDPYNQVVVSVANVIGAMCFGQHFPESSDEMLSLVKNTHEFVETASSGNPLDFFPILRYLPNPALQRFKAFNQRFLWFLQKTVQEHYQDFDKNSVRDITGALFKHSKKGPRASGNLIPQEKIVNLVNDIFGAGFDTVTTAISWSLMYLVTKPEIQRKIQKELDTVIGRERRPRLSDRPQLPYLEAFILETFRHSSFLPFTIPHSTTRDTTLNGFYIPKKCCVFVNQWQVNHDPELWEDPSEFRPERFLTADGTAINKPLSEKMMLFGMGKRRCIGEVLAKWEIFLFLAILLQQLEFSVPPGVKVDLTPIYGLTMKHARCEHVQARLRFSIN
Procedure, shortened: (§1)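 Follow-up CYP panel in pooled human liver microsomes with CYP-specific probe substrates; CYP-specific metabolites quantified by LC-MS/MS. Test compound at 10 μM. Percent inhibition reported.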

CYP2C9 = CYP2C9 (Homo sapiens, UniProt P11712); assay: as above; type: in vitro ADME; settings: pooled human liver microsomes, probe tolbutamide
Sequence of CYP2C9 (P11712 whole entry): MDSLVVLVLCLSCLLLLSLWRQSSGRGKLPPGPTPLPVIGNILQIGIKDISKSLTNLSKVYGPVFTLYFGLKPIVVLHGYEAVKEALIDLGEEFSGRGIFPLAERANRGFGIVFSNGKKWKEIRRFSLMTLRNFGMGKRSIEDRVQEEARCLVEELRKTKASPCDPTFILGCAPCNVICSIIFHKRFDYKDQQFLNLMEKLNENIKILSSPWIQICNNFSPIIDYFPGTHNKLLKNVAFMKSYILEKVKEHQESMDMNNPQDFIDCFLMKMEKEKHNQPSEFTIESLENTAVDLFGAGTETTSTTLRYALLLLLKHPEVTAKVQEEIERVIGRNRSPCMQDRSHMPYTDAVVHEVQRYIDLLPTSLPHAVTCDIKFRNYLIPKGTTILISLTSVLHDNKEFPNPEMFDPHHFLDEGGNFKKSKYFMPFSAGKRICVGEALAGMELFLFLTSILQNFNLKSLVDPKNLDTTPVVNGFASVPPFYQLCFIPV
Procedure, shortened: as §1

CYP2C19 = CYP2C19 (Homo sapiens, UniProt P33261); assay: as above; type: in vitro ADME; settings: pooled human liver microsomes, probe S-mephenytoin
Sequence of CYP2C19 (P33261 whole entry): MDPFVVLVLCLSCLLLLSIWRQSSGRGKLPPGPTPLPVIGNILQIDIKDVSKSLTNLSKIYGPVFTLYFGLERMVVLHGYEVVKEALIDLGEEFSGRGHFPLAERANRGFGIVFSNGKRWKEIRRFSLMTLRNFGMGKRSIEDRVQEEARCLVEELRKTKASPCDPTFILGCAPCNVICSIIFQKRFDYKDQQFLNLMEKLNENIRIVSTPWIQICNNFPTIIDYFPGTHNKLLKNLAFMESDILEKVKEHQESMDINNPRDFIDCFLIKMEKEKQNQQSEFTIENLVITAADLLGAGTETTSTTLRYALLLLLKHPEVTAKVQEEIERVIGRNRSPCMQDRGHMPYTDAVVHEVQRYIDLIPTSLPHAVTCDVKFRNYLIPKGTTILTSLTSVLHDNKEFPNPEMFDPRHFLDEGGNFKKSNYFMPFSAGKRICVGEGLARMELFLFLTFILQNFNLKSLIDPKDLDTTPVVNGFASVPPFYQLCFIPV
Procedure, shortened: as §1

[1] = pharmacokinetics and oral bioavailability of S6821; type: in vivo, rat
bone marrow PCEs = assay: in vivo micronucleus assay; set-up: species or system mouse; settings: 500, 1000, 2000 mg/kg bw/day (oral), 2 days, male CD-1 mice
[2] = dose range-finding developmental toxicity study; type: in vivo, rat; settings: 125, 250, 500, 1000 mg/kg bw/day oral gavage, gestation days 6-20
[3] = definitive developmental toxicity study; type: in vivo, rat
[4] = target: human bitter receptor hTAS2R8; settings: antagonist; cited from earlier work
[5] = tested on: human peripheral blood lymphocytes; assay: in vitro chromosome aberration test; settings: 200–1300 μg/mL, 3 or 21 hr exposure, ±S9
[6] = male, Sprague-Dawley, rat, plasma, iv, 1 mg/kg
[7] = male, Sprague-Dawley, rat, plasma, po, 10 mg/kg
[8] = male, Sprague-Dawley, rat, plasma, po, 30 mg/kg
[9] = male, Sprague-Dawley, rat, plasma, po, 100 mg/kg

Sequence of hERG (Q12809 whole entry): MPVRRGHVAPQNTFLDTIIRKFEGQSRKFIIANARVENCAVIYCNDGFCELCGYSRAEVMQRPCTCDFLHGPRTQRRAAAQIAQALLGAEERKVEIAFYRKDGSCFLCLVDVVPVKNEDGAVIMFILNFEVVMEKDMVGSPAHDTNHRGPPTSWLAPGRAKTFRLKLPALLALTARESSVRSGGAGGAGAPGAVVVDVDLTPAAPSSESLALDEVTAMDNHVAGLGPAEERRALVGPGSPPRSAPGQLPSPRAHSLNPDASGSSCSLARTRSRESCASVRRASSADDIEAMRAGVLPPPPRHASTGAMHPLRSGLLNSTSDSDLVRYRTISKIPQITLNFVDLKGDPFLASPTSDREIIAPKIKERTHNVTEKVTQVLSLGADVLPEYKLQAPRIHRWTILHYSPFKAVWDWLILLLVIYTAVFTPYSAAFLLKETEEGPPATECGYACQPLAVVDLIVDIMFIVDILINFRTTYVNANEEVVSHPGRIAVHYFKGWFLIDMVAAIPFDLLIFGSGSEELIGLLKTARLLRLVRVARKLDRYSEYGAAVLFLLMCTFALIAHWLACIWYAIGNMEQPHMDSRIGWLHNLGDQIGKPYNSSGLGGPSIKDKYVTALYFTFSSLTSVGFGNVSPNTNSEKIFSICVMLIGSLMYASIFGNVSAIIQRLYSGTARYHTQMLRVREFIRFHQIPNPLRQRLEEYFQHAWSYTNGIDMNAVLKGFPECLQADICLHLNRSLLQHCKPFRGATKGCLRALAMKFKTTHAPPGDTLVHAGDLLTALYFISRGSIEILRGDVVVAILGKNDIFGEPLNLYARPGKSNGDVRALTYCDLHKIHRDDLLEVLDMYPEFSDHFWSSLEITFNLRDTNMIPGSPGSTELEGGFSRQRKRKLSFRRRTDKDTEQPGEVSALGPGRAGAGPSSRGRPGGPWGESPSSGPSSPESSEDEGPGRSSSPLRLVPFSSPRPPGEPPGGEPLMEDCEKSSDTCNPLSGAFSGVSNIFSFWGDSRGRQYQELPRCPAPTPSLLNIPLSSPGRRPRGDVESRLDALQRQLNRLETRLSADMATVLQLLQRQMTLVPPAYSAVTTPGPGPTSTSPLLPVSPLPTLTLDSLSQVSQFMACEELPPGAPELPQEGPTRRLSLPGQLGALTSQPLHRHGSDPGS

## Cc1noc(C)c1Cn1cc(N2C(=O)CN(Cc3cccc(O)c3)C2=O)cn1 [S6821, 3-(1-((3,5-dimethylisoxazol-4-yl)methyl)-1H-pyrazol-4-yl)-1-(3-hydroxybenzyl)imidazolidine-2,4-dione]
hERG
  inhibition at 10 µM: < 10%
CYP1A2
  inhibition at 10 µM: 18%
CYP2C9
  inhibition at 10 µM: -3%
CYP2C19
  inhibition at 10 µM: 8%
[1]; iv 1.0 mg/kg bw S6821
  AUC0-last/dose: 161 ng·h/mL/mg/kg
[1]; iv, body water 668 mL/kg
  Vss, times the total body water volume in the rat: 0.84 times
[1]; iv, hepatic blood flow 55.2 mL/min/kg
  CL as % of hepatic blood flow in the rat: 190%
[1]; [6]
  AUC(0-t): 161 ng·h/mL
  Cmax: 619 ng/mL
  Tmax: 4.8 min
  Vd: 0.563 L/kg
  clearance: 105 mL/min/kg
  half-life: 6 min
[1]; [7]
  AUC(0-t): 28 ng·h/mL
  Cmax: 12.3 ng/mL
  Tmax: 30 min
  bioavailability: 1.74%
  half-life: 120 min
[1]; [8]
  AUC(0-t): 201 ng·h/mL
  Cmax: 38.5 ng/mL
  Tmax: 30 min
  bioavailability: 4.16%
  half-life: 426 min
[1]; [9]
  AUC(0-t): 410 ng·h/mL
  Cmax: 68.1 ng/mL
  Tmax: 30 min
  bioavailability: 2.55%
  half-life: 258 min
[1]; oral gavage 10 mg/kg bw S6821
  AUC0-last/dose: 2.80 ng·h/mL/mg/kg
[1]; oral gavage 30 mg/kg bw S6821
  AUC0-last/dose: 6.70 ng·h/mL/mg/kg
[1]; oral gavage 100 mg/kg bw S6821
  AUC0-last/dose: 4.10 ng·h/mL/mg/kg
Bone marrow PCEs
  Micronucleus formation (in vivo), Result: Negative
[2]
  Findings: No maternal toxicity or effect on intrauterine growth up to 1000 mg/kg bw/day
[3]; 125 mg/kg bw/day, of 347(25) evaluated
  Malformations, fetuses (litters): 3(2)
[3]; 500 mg/kg bw/day, of 364(25) evaluated
  Malformations, fetuses (litters): 2(2)
[3]; 1000 mg/kg bw/day, of 327(22) evaluated
  Malformations, fetuses (litters): 4(3)
[3]; Mean, 125 mg/kg bw/day
  Corpora Lutea: 15.4
  Dead Fetuses: 0.0
  Fetal Wt.: 5.7 g
  Fetuses, Sex F: 6.8
  Fetuses, Sex M: 7.1
  Implant. Sites: 14.6
  Post- Implant. Loss: 0.7
  Pre- Implant. Loss: 0.8
  Resorptions Early: 0.7
  Resorptions Late: 0.0
[3]; Mean, 500 mg/kg bw/day
  Corpora Lutea: 16.6
  Dead Fetuses: 0.0
  Fetal Wt.: 5.6 g
  Fetuses, Sex F: 7.4
  Fetuses, Sex M: 7.2
  Implant. Sites: 15.4
  Post- Implant. Loss: 0.8
  Pre- Implant. Loss: 1.2
  Resorptions Early: 0.8
  Resorptions Late: 0.0
[3]; Mean, 1000 mg/kg bw/day
  Corpora Lutea: 16.9
  Dead Fetuses: 0.0
  Fetal Wt.: 5.6 g
  Fetuses, Sex F: 7.4
  Fetuses, Sex M: 7.5
  Implant. Sites: 15.8
  Post- Implant. Loss: 0.9
  Pre- Implant. Loss: 1.1
  Resorptions Early: 0.9
  Resorptions Late: 0.0
[3]; Total, 125 mg/kg bw/day
  Dead Fetuses: 0
  Fetuses, Sex F: 170
  Fetuses, Sex M: 177
  Implant. Sites: 364
  Post- Implant. Loss: 17
  Pre- Implant. Loss: 20
  Resorptions Early: 17
  Resorptions Late: 0
[3]; Total, 500 mg/kg bw/day
  Corpora Lutea: 415
  Dead Fetuses: 0
  Fetuses, Sex F: 185
  Fetuses, Sex M: 179
  Implant. Sites: 384
  Post- Implant. Loss: 20
  Pre- Implant. Loss: 31
  Resorptions Early: 19
  Resorptions Late: 1
[3]; Total, 1000 mg/kg bw/day
  Corpora Lutea: 372
  Dead Fetuses: 0
  Fetuses, Sex F: 162
  Fetuses, Sex M: 165
  Implant. Sites: 347
  Post- Implant. Loss: 20
  Pre- Implant. Loss: 25
  Resorptions Early: 20
  Resorptions Late: 0
[3]; oral gavage, gestation days 6-20
  NOAEL for both maternal toxicity and embryo/fetal development: NOAEL for both maternal toxicity and embryo/fetal development = 1000 mg/kg bw/day
[4]
  IC50: 0.035 µM
[5]
  Chromosome aberration (in vitro), Result: Negative
